22 compounds from ChEMBL document CHEMBL1154253, “Synthesis and serotonin transporter activity of sulphur-substituted alpha-alkyl phenethylamines as a new class of anticancer agents” (Eur J Med Chem, 2009) can be followed below.

The target in series [1] is Sodium-dependent serotonin transporter (Rattus norvegicus, UniProt P31652). The series is described as follows: Inhibition of [3H]5-HT reuptake at rat SERT expressed in HEK293 cells after 2 mins by liquid scintillation counting. The format is cell-based.
For series [2], the system named is HEK293. Briefly: Cytotoxicity against human HEK293 cells after 48 hrs by neutral red assay. It counts as cell-based. The conditions noted are these: HEK293, 48 h. The method in brief: (§1)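 Neutral Red uptake: 5 × 10⁴ cells/well grown 24–36 h to sub-confluence, then treated 48 h. Cells incubated 3 ± 1 h with NR dye, washed and solubilised in 50% ethanol–1% acetic acid, and absorbance read at 540 nm (690 nm background). Viability given as % of vehicle-treated cells. pEC50 obtained by sigmoidal regression (Hill slope 1) using 4 concentrations in triplicate on two independent days. SERT-line values compared with parental HEK293 by two-way ANOVA with Bonferroni test. Sodium azide 30 mM and Triton-X 2% as positive controls.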

Another series relates to SH-SY5Y. The series is described as follows: Cytotoxicity against human SH-SY5Y cells after 48 hrs by neutral red assay. The format is functional, cell-based.
Series [3] concerns the target T1, Sodium-dependent serotonin transporter (Homo sapiens, UniProt P31645). The series is described as follows: Inhibition of [3H]5-HT uptake at SERT.
Target sequence in this assay (P31645 whole entry): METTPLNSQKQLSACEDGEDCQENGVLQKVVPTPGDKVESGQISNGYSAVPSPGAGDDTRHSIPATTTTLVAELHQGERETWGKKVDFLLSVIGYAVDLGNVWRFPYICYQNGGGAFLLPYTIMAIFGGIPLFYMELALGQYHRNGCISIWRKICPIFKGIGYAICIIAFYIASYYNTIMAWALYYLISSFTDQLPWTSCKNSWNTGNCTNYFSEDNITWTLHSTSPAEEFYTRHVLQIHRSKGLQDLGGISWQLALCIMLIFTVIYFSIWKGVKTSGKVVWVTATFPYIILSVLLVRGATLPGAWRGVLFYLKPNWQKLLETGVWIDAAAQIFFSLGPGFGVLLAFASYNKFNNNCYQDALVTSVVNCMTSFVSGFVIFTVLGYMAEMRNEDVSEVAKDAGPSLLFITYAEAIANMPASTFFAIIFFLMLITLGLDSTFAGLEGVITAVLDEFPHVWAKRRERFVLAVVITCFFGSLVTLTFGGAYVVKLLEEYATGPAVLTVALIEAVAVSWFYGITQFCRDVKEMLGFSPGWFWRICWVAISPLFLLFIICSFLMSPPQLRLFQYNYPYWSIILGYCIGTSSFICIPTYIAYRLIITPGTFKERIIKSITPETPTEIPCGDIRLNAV
Series [4] addresses Sodium-dependent noradrenaline transporter (Homo sapiens, UniProt P23975). Briefly: Inhibition of human noradrenaline transporter.
The target in series [5] is Sodium-dependent dopamine transporter (Homo sapiens, UniProt Q01959). Briefly: Inhibition of human dopamine transporter.
In series [6] the test system is HEK293. The series is described as follows: Cytotoxicity against human HEK293 cells at 1 uM after 48 hrs by neutral red assay. Conditions: hek293, 48 h. The format is cell-based. The method, boiled down: as §1
Series [7] deals with T1, Sodium-dependent serotonin transporter. The series is described as follows: Induction of human SERT-dependent cytotoxicity in SERT expressing HEK293 cells at 1 uM after 48 hrs by neutral red assay. The format is cell-based. The method, boiled down: as §1
Target sequence in this assay (P31645 whole entry, looked up): as the sequence (P31645 whole entry) above
Series [8] shares this target. The series is described as follows: Inhibition of [3H]5-HT uptake at human SERT expressed in HEK293 cells after 10 mins by scintillation counting. The format is cell-based.
Target sequence in this assay (P31645 whole entry): as above
For series [9], the species on record is Rattus norvegicus. The series is described as follows: Selectivity ratio of IC50 for DAT in rat brain synaptosome to IC50 for SERT in rat brain synaptosome. The format is tissue-based.
For series [10], the species on record is Rattus norvegicus. Briefly: Selectivity ratio of IC50 for NET in rat brain synaptosome to IC50 for SERT in rat brain synaptosome. It counts as tissue-based.
Series [11] concerns the target Sodium-dependent serotonin transporter (Rattus norvegicus) (UniProt P31652). Briefly: Inhibition of [3H]5-HT reuptake at rat SERT expressed in HEK293 cells at 1 uM after 2 mins by liquid scintillation counting. The format is cell-based.

Molecules are shown by their SMILES. Calls of active or inactive are those of the source. The rule behind the calls is not given here.

Chain of Sodium-dependent serotonin transporter (Rattus norvegicus, UniProt P31652) (P31652 whole entry): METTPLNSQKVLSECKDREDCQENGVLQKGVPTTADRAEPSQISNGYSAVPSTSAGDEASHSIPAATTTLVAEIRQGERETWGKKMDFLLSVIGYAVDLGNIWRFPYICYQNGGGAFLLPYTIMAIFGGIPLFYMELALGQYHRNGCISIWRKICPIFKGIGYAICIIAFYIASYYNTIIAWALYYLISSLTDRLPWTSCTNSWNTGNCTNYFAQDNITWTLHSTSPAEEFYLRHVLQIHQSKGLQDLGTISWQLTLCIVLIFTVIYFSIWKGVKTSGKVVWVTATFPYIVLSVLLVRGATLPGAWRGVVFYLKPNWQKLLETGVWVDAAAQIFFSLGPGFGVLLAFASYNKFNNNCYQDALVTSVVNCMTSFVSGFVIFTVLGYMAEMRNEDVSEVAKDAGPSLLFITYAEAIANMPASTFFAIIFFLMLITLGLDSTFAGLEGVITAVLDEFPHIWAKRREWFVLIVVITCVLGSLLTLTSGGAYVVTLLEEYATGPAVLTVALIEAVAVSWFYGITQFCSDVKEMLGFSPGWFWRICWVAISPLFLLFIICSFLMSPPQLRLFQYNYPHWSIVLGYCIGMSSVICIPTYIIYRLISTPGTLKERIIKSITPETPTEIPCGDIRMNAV
Chain of Sodium-dependent dopamine transporter (Q01959 whole entry): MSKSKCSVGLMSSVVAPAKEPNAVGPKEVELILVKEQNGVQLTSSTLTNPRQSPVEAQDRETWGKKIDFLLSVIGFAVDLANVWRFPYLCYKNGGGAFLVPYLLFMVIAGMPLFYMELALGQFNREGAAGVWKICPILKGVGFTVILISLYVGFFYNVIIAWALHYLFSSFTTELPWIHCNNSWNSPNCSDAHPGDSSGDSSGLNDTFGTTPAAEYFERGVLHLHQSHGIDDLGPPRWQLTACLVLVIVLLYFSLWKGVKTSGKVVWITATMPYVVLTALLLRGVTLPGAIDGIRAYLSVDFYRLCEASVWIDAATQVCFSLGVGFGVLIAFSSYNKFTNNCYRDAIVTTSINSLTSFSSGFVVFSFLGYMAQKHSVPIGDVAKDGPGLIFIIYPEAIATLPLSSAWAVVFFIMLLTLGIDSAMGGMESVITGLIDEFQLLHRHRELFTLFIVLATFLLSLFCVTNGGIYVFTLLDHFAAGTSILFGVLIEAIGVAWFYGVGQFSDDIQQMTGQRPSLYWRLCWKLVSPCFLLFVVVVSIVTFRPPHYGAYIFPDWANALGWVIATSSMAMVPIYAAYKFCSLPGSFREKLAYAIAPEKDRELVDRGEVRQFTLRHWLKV
Chain of Sodium-dependent noradrenaline transporter (P23975 whole entry): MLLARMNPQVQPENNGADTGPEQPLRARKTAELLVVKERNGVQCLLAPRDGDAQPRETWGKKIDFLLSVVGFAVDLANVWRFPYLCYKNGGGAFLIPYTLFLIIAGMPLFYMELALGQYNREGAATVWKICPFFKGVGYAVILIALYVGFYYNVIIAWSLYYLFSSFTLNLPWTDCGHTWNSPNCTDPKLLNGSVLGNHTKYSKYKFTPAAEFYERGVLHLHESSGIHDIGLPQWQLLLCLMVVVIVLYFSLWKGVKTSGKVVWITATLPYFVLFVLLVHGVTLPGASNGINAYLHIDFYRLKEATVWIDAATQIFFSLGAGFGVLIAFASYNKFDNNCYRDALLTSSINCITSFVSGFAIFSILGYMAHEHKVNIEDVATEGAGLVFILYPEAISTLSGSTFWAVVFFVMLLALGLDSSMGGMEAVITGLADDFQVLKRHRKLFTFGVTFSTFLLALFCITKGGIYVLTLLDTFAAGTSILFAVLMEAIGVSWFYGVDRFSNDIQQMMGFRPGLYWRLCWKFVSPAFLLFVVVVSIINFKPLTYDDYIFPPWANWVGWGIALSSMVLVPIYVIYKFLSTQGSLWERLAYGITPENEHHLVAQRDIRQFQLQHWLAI
Chain of Sodium-dependent serotonin transporter (Rattus norvegicus) (P31652 whole entry): as the sequence (P31652 whole entry) above

A word on the IC50: it is the concentration that inhibits the measured activity by half. Low readings indicate inhibition by little substance, high ones a need for much substance. `CCSc1ccc(CC(CC)N(C)O)cc1` (centres undefined) gave an IC50 in series [1] of 2 µM. For the same compound, the EC50 was 51.3 µM in the series on HEK293 [2] (read-out: pEC50 (converted)) and 209 µM in the series on SH-SY5Y (read-out: pEC50 (converted)).

`CCNC(C)Cc1ccc(SCC)cc1` (centres undefined) displayed an IC50 in [1] of 0.478 µM. Moreover, the figures for the EC50 with HEK293 [2] (read-out: pEC50 (converted)) and in the series on SH-SY5Y (read-out: pEC50 (converted)) were 6.31 µM and 302 µM, respectively.

Compound `CONC(C)Cc1ccc(SC)cc1` (centres undefined) yielded an IC50 in series [1] of 0.664 µM. For the same compound, the EC50 in the series with HEK293 [2] (read-out: pEC50 (converted)) was 11 µM; with SH-SY5Y (read-out: pEC50 (converted)) it was 2450 µM.

As to `CNC(C)Cc1ccc2c(c1)OCO2` (centres undefined) [MIDOMAFETAMINE], the half-inhibitory concentration (IC50) in series [1] is 1.06 µM; in series [3] it was 0.425 µM; in series [4], 0.405 µM; in series [5], 1.44 µM. In addition, the EC50 with HEK293 [2] (read-out: pEC50 (converted)) is 245 µM; with SH-SY5Y (read-out: pEC50 (converted)), above 10000 µM.

For orientation: Ki means the dissociation constant of the complex between target and ligand, obtained from inhibition or displacement. With `CSc1ccc(CC(C)N)cc1` (centres undefined) [4-METHYLTHIOAMPHETAMINE], the 50% inhibitory concentration (IC50) was 0.207 µM in series [1], 0.074 µM in [3], 2.38 µM in series [4] and 3.07 µM in [5]. The EC50 is 18.6 µM with HEK293 [2] (read-out: pEC50 (converted)), 1 µM with SH-SY5Y (read-out: EC50) and 608 µM with SH-SY5Y (read-out: pEC50 (converted)). The Activity entry in the series on HEK293 [6] is recorded as “Toxic”. Moreover, the outcome in [7] was Active. Besides, in series [8], the Ki turned out to be 0.45 µM. Moreover, the Ratio IC50 was 3070 in the series listed under Rattus norvegicus [9] and 2370 in the series listed under Rattus norvegicus [10].

Compound `CCC(Cc1ccc(SC)cc1)NC(C)C` (centres undefined) returned an IC50 in [1] of 1.94 µM. Moreover, the results for the EC50 in the series on HEK293 [2] (read-out: pEC50 (converted)) and with SH-SY5Y (read-out: pEC50 (converted)) were 17.4 µM and 339 µM, respectively.

`CSc1ccc(CC(C)NCCO)cc1` (centres undefined) yielded a 50% inhibitory concentration (IC50) in series [1] of 0.868 µM. Further, the EC50 in the series with HEK293 [2] (read-out: pEC50 (converted)) was 10 µM; in the series on SH-SY5Y (read-out: pEC50 (converted)) it was 2290 µM.

On to `CCNC(CC)Cc1ccc(SC)cc1` (centres undefined), for which, in [1], inhibition was half-maximal at 0.823 µM (IC50). The EC50 in the series with HEK293 [2] (read-out: pEC50 (converted)) was 10 µM; in the series with SH-SY5Y (read-out: pEC50 (converted)), 151 µM.

`CC(N)Cc1ccc(SCc2ccccc2)cc1` (centres undefined) had an IC50 in [1] of 0.679 µM. Besides, the EC50 with HEK293 [2] (read-out: pEC50 (converted)) was 2.95 µM; in the series with SH-SY5Y (read-out: EC50), 1 µM; with SH-SY5Y (read-out: pEC50 (converted)), 19.5 µM.

For the compound `CCC(N)Cc1ccc(SC)cc1` (centres undefined), the 50% inhibitory concentration (IC50) in series [1] came to 0.611 µM. Moreover, the EC50 with HEK293 [2] (read-out: pEC50 (converted)) is 14.8 µM; with SH-SY5Y (read-out: pEC50 (converted)) it was 437 µM.

`CCC(Cc1ccc(SC)cc1)NCCOC` (centres undefined) showed an IC50 in series [1] of 2.82 µM. Further, the EC50 was 16.2 µM with HEK293 [2] (read-out: pEC50 (converted)) and 3890 µM with SH-SY5Y (read-out: pEC50 (converted)).

The compound `CCC(Cc1ccc(SC)cc1)NO` (centres undefined) yielded a half-maximal inhibitory concentration (IC50) in [1] of 0.598 µM. In addition, the EC50 in the series on HEK293 [2] (read-out: pEC50 (converted)) is 8.51 µM; in the series on SH-SY5Y (read-out: pEC50 (converted)), 31.6 µM.

In the case of `CSc1ccc(CC(C)NO)cc1` (centres undefined), the IC50 in series [1] was found to be 0.436 µM. Further, the figures for the EC50 in the series with HEK293 [2] (read-out: pEC50 (converted)) and with SH-SY5Y (read-out: pEC50 (converted)) were 38 µM and 575 µM, respectively.

In [1], `CCSc1ccc(CC(C)N(C)O)cc1` (centres undefined) gave an IC50 of 1.57 µM. For the same compound, the EC50 with HEK293 [2] (read-out: pEC50 (converted)) is 12.3 µM; in the series with SH-SY5Y (read-out: pEC50 (converted)), 43.7 µM.

In series [1], `CC(N)Cc1ccc(SCCN(C)C)cc1` (centres undefined) gave an IC50 of 43.3 µM. For the same compound, the EC50 was 8.71 µM in the series on HEK293 [2] (read-out: pEC50 (converted)), 1 µM in the series with SH-SY5Y (read-out: EC50) and 240 µM in the series on SH-SY5Y (read-out: pEC50 (converted)).

Take `C#CCNC(C)Cc1ccc(SC)cc1` (centres undefined): 0.688 µM corresponded to half-maximal inhibition in series [1] (IC50). Besides, the EC50 was 24.5 µM in the series on HEK293 [2] (read-out: pEC50 (converted)) and 2340 µM in the series on SH-SY5Y (read-out: pEC50 (converted)).

The inhibition is how much of the control response was suppressed. A lower inhibition goes with little suppression. Compound `CCSc1ccc(CC(CC)NC)cc1` (centres undefined) had an inhibition in series [11] of 26%. The EC50 in the series with HEK293 [2] (read-out: EC50) is above 100 µM.

On to `CCCNC(CC)Cc1ccc(SC)cc1` (centres undefined), for which the IC50 in series [1] worked out at 0.621 µM. Besides, the EC50 in the series on HEK293 [2] (read-out: pEC50 (converted)) is 303 µM; in the series with SH-SY5Y (read-out: pEC50 (converted)) it was 3020 µM.

`COc1ccc(CC(C)N)cc1` (centres undefined) [PARA-METHOXYAMPHETAMINE] yielded an IC50 in series [1] of 0.173 µM. Further, the figures for the EC50 with HEK293 [2] (read-out: pEC50 (converted)) and in the series on SH-SY5Y (read-out: pEC50 (converted)) were 457 µM and above 10000 µM, respectively.

`CON(C)C(C)Cc1ccc(SC)cc1` (centres undefined): in series [1], the 50% inhibitory concentration (IC50) turned out to be 25.1 µM. Moreover, the figures for the EC50 in the series on HEK293 [2] (read-out: pEC50 (converted)) and with SH-SY5Y (read-out: pEC50 (converted)) were 525 µM and above 10000 µM, respectively.

Regarding `C=CCNC(C)Cc1ccc(SC)cc1` (centres undefined), the IC50 in series [1] worked out at 0.524 µM. The EC50 was 15.5 µM in the series on HEK293 [2] (read-out: pEC50 (converted)) and 123 µM in the series with SH-SY5Y (read-out: pEC50 (converted)).

Compound `CCSc1ccc(CC(C)NC)cc1` (centres undefined) had an IC50 in series [1] of 0.724 µM. In addition, the EC50 in the series on HEK293 [2] (read-out: pEC50 (converted)) was 7.59 µM; in the series with SH-SY5Y (read-out: pEC50 (converted)) it was 282 µM.
